# Screening data as filed in PubChem BioAssay.
# UCH37 DUB inh: human UCH37 deubiquitinating enzyme inhibition | inhibition, % (concentration not given with the values) | AID 588478 | purified proteasome/UCH37, Ub-AMC cleavage fluorescence | 0.33% of 330,000 active;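 active = mean inhibition over replicate wells above about 20%, limit read from the data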;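 also: 0% = compound-free wells with enzyme and 100% = wells lacking proteasome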
#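 Material: human UCH37 enzyme supplied as purified proteasome complex / Amount: 0.15 nM proteasome as dispensed / Buffer or medium: pH 7.4 Tris-HCl (50 mM) with ovalbumin, ATP-MgCl2, DTT / Times: preincubation 30 min, reaction 25 min, room temperature / Technique: AMC fluorescence from Ub-AMC cleavage, excitation 355 nm, emission 460 nm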
# HDAC3 inhib: inhibitors of human histone deacetylase 3. 0.15% of 320,000 active. recombinant HDAC3, fluorogenic peptide/trypsin coupled, fluorescence. inhibition, % at 8.3 µM. O15379; in the data active = inhibition above about 26%, passing the limit was not always enough; inconclusive = no clear call, values can overlap the other calls
# M18AAP inhibitor: PfM18AAP enzyme inhibition | recombinant PfM18AAP, H-Glu-NHMec fluorogenic cleavage | inhibition, % at 7.35 µM | 1.2% of 290,000 active | AID 1822;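 active = inhibition above the campaign mean inhibition over all tested compounds plus 3 SD, cut at about 28% in these data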;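 also: 0% = plate median of test compound wells and 100% = 2 mM ZnCl2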
# ALR H2O2 inh: human ALR oxidase inhibition via reduced H2O2; P55789; purified ALR, DTT oxidation, H2O2 HRP-luminol luminescence; inhibition, % (no concentration beside the values); 3.8% of 290,000 active;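 active = mean replicate inhibition above about 79%, with every replicate also reaching it, limit read from the data; inconclusive = only one of the two criteria met; inactive = mean below limit and not every replicate reaching it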
# Target sequence (P55789 whole entry, looked up): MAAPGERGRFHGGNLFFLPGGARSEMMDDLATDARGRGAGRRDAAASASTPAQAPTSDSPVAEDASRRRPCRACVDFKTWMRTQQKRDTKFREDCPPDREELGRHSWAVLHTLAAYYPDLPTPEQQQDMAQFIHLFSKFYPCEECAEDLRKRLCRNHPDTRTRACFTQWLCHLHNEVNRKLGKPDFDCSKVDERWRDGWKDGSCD
# Rtt109 Vps75: C. albicans Rtt109 histone acetyltransferase inhibition | purified Rtt109/Vps75, ThioGlo CoA-SH fluorescence, 4 h | inhibition, % at 34.9 µM | 0.16% of 330,000 active | AID 540336;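 active = inhibition of at least 50% in every replicate; inconclusive = best replicate reaches 50% inhibition but some replicates fall short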
# Target sequence (Q5AAJ8 whole entry, looked up): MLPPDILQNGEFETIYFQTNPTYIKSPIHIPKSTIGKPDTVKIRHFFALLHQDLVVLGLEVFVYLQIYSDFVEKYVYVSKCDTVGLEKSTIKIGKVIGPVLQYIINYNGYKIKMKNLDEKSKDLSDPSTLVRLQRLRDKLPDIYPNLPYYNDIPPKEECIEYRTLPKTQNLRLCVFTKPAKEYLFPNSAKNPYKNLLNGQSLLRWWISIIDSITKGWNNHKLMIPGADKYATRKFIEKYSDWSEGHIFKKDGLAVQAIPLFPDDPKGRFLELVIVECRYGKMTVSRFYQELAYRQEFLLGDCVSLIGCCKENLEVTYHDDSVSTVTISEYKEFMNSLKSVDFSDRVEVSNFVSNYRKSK
# FAS TE block: blocks the thioesterase domain of human fatty acid synthase. P49327. recombinant FAS-TE, OMFH fluorogenic substrate, fluorescence endpoint. inhibition, % at 15 µM. 0.67% of 360,000 active. AID 602261;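 active = compounds whose normalised, plate-corrected inhibition of enzyme fluorescence in the single-dose primary screen is 50% or more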;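 also: 0% = DMSO with enzyme and 100% = substrate without enzyme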
# Starred values were filed as active, the others as inactive; i = inactive; ? = inconclusive; nt = no result given; ! = not active in a repeat. A selection: hits, their analogues and other compounds. The true share with any hit is near 4.6%.
SMILES,UCH37 DUB inh,HDAC3 inhib,M18AAP inhibitor,ALR H2O2 inh,Rtt109 Vps75,FAS TE block
CCOC(=O)C1=C(C)N=c2sc(=Cc3ccc(OCC(=O)O)cc3)c(=O)n2C1c1ccc(OC(C)C)cc1 (centres undefined),9,nt,nt,nt,nt,nt
CC(C)c1ccc(NCCC(=O)c2cccs2)cc1,5,2,4,nt,9,17
CC1(C)C(=O)OC(c2cc(Br)ccc2O)C(C)(C)C1=O (centres undefined),7,0,4,98*,4,2
COc1ccc(N/N=C(\C#N)C(=N)N2CCOCC2)cc1,nt,3,-5,99*,20,-4
Cc1ccc(C)c(NC(=O)c2ccc3ccccc3n2)c1,3,0,-2,-8,1,15
CC(C(=O)N1CCN(Cc2ccccc2)CC1)c1ccc([N+](=O)[O-])cc1 (centres undefined),1,0,-1,-4,-4,28
CCN(CC)S(=O)(=O)c1ccc(NN=C(C)c2ccncc2)c([N+](=O)[O-])c1,0,nt,nt,nt,nt,nt
O=C(NN=C1CCS(=O)(=O)c2ccc(F)cc21)c1ccc([N+](=O)[O-])cc1,4,nt,nt,nt,nt,nt
O=C(NN=Cc1cccc([N+](=O)[O-])c1)c1cccc2cc[nH]c12,3,nt,nt,nt,nt,nt
COc1ccc(/C=N/NC(=S)Nc2cccc(C(=O)O)c2)cc1,nt,9,30*,31,36,-10
COc1cc(NN=Cc2ccccc2O)ncn1,-12,nt,nt,nt,nt,nt
CCN(CC)c1ccc(/C=N/NC(=O)c2ccco2)c(O)c1,nt,-4,2,97*,-4,0
CC(C)CNC(=O)CC(=O)NN=Cc1ccc(Br)cc1,3,nt,nt,nt,nt,nt
Cc1ccc(-c2cc(C(=O)O)c3sc(N4CCCCC4)nc3n2)cc1,i,-53,8,98*,-23,-13
COc1ccc(Cc2nc3ccccc3n2CC(=O)N/N=C/c2ccc(O)cc2)cc1OC,nt,-9,-6,100*,-6,-11
Cn1ccnc1SCc1cn2ccccc2n1,-3,-11,4,94*,-2,-3
COc1ccc(-c2nc(CSCC(=O)NCc3ccc4c(c3)OCO4)c(C)o2)cc1OC,3,3,0,99*,3,-6
CCc1c(C)[nH]n(-c2ccc(Oc3ccccc3)c(S(=O)(=O)O)c2)c1=O,4,6,1,99*,-20,-2
COc1ccccc1C=NN1C(=O)C2C3C=CC(CC3)C2C1=O (centres undefined),2,nt,nt,nt,nt,nt
CC(Oc1cccc(F)c1)c1ccnc2nc(N=CN(C)C)nn12 (centres undefined),-80,nt,nt,nt,nt,nt
C(=C\c1ccccn1)/c1ccncc1,1,1,-1,0,2,-2
Nn1c(-c2ccco2)n[nH]c1=S,5,1,29*,1,0,-9
CCOc1cc(CNn2cn[nH]c2=S)cc(Cl)c1OCc1ccccc1F,-1,16,2,90*,7,0
CN(C)c1cccc(C(=O)NN=Cc2ccsc2)c1,5,nt,nt,nt,nt,nt
COc1ccc(CNc2ccc3cn[nH]c3c2)c(OC)c1OC,22*,3,18,nt,10,-2
SMILES,UCH37 DUB inh,HDAC3 inhib,M18AAP inhibitor,ALR H2O2 inh,Rtt109 Vps75,FAS TE block
CCN(CC)c1ccc(NC(=O)c2nc3nc(C)cc(C(F)F)n3n2)cc1,7,nt,9,99*,-7,-2
CC(=O)NS(=O)(=O)c1ccc(NC(=O)c2ccc3c(c2)C(=O)N(CCC(C)C)C3=O)cc1,3,6,2,92*,-4,-50
COc1nc(-c2ccccc2Cl)ccc1C#N,1,-4,1,98*,-9,18
COc1ccccc1/C=C/C=Nn1c(-c2cc(C)[nH]n2)n[nH]c1=S,9,nt,nt,nt,nt,nt
Cc1sc(NC(=O)/C=C/C(=O)O)c(C(N)=O)c1-c1ccc(C(C)(C)C)cc1,8,6,-4,nt,16,-1
CCN(CC)c1ccc(C(=O)N2CCN(Cc3ccccc3)CC2)cc1,0,4,3,40,4,-6
CCOC(=O)c1c(N2C(=O)C=CC2=O)sc(C)c1C,0,-3,-43,44,69*,-1
NC(=NO)C1COc2ccccc2O1 (centres undefined),2,nt,nt,nt,nt,nt
O=C(NN=Cc1cccs1)C(O)c1ccccc1 (centres undefined),4,nt,nt,nt,nt,nt
CCc1ccc(/C=N/Nc2ncnc3nc[nH]c23)cc1,nt,16,1,81*,8,-24
COc1ccc(C=NN2CCN(c3ccccc3OC)CC2)cc1OC,2,nt,nt,nt,nt,nt
CCOc1ccc(/C=C2\SC(=S)N(C(C(=O)O)c3ccccc3)C2=O)cc1OC (centres undefined),8,9,8,28,24,-3
CC(C)=C1C(=O)NN(c2ccc(F)c(Cl)c2)C1=O,1,2,-48,94*,24,-8
COc1cc(/C=N/NC(=O)c2ccc(=O)[nH]n2)ccc1O,nt,5,2,99*,0,-7
CCn1c(SCC(=O)N2CCCCC2)nc2c(c1=O)SC(C)C2 (centres undefined),6,2,-3,18,8,-8
CCCc1nn2c(N)c(/C=C3\C=Nc4ccccc43)c(=O)nc2s1,-2,-4,1,92*!,1,-4
CCOc1ccccc1C1N=C(c2ccc(OC)cc2)CC(c2ccccc2O)N1 (centres undefined),-1,-5,5,96*,18,14
COc1cccc(OCc2cc(C(=O)NC3CCOCC3)no2)c1,1,2,0,5,-3,1
Cc1ccc(-n2c(N)cc(=O)nc2SCC(=O)N2CCN(c3ccccc3)CC2)cc1,0,5,0,97*,3,-2
Cc1ccc(-c2n[nH]c(=S)n2N=Cc2cccn2C)cc1,5,nt,nt,nt,nt,nt
CC(C(=O)NC1=NCCS1)(C(F)(F)F)C(F)(F)F,0,-6,-11,-2,3,-7
O=C(NN=Cc1cc(Br)cc(Br)c1O)c1cccc(N2CCCC2=O)c1,-1,nt,nt,nt,nt,nt
CCOC(=O)c1nnn(-c2nn3nnnc3c3ccccc23)c1C,3,3,-9,98*,1,-4
O=C(O)C(Cc1ccccc1)N1C(=O)/C(=C/c2cccs2)SC1=S (centres undefined),6,nt,27,nt,56*,7
O=C(COc1ccc(Cl)cc1)OCC(=O)N1CCCCCC1,2,10,-1,2,-1,-5
NC(=O)C1CCN(C(=O)N2c3ccccc3Sc3ccccc32)CC1,8,3,3,80*,4,-2
CC(C)n1cnc2cc(NCc3ccccc3O)ccc21,3,-9,13,99*,nt,-2
Oc1ccc(/C=N/NC(=S)NCC2CCCO2)cc1 (centres undefined),nt,2,12,98*,3,-1
CCOC(=O)N1CCC(NC(=O)CS(=O)(=O)Cc2nc(-c3ccc(OC)cc3)oc2C)CC1,5,3,-2,-1,-7,-6
Cc1ccc(-c2n[nH]c(=S)n2N=C/C=C/c2ccccc2[N+](=O)[O-])cc1,7,nt,nt,nt,nt,nt
